ChEMBL document CHEMBL4689842, “EUbOPEN Chemogenomics Library wave 1” (2021)

Tested on: HEK-293T
Assay: Multiplex assay against HEK293T;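 for Population Tubulin-Different-Phenotype (%): share of the cells with healthy nuclei that show this phenotype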
Type: toxicity, cell-based
Conditions: human
Method in brief: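 Cells were classed with CellPathfinder machine-learning gating, first as Hoechst high-intensity objects or normal cells, then (normal cells) as healthy, pyknosed or fragmented nuclei, and finally (pyknosed cells) as mitotic or apoptotic. Staining of live cells at seeding used Hoechst33342, BioTracker Green Microtubule Cytoskeleton Dye, MitoTracker Red and Annexin V Alexa Fluor 680, with imaging on a CQ1 microscope at 37°C and 5% CO2 after compound addition. Tubulin, mitochondrial-mass and membrane-permeability phenotypes are per cents of healthy-nucleus cells.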

[1] = 12 h, 1 µM, compound concentration 1 uM, replicate 1
[2] = 12 h, 1 µM, compound concentration 1 uM, replicate 2
[3] = 12 h, 10 µM, compound concentration 10 uM, replicate 1
[4] = 12 h, 10 µM, compound concentration 10 uM, replicate 2
[5] = 24 h, 1 µM, compound concentration 1 uM, replicate 1
[6] = 24 h, 1 µM, compound concentration 1 uM, replicate 2
[7] = 24 h, 10 µM, compound concentration 10 uM, replicate 1
[8] = 24 h, 10 µM, compound concentration 10 uM, replicate 2

With `CN(C)CCOc1ccc(-c2nc(-c3ccncc3)c(-c3ccc4c(c3)CC/C4=N\O)[nH]2)cc1` [SB590885] the “Population Apoptotic (%)” value [1] was 25%, the “Population Fragmented Nuclei (%)” value [1] was 15% and the “Population Healthy Nuclei (%)” value [1] was 65%. The “Population Hoechst High Intensity Objects (%)” value [1] was 22%, the “Population Membrane Permeable-Phenotype (%)” value [1] was 30% and the “Population Mitochondria Different-Phenotype (%)” value [1] was 8%. For the same compound, the “Population Mitotic Cells (%)” value [1] was 74%, the “Population Normal (%)” value [1] was 77% and the “Population Pyknosed Nuclei (%)” value [1] was 18%. For the same compound, the “Population Tubulin-Different-Phenotype (%)” value [1] was 44%, the “Total Cell Count” value [1] was 678 and the “Population Apoptotic (%)” value [2] was 17%. For the same compound, the “Population Fragmented Nuclei (%)” value [2] was 2%, the “Population Healthy Nuclei (%)” value [2] was 88% and the “Population Hoechst High Intensity Objects (%)” value [2] was 12%. For the same compound, the “Population Membrane Permeable-Phenotype (%)” value [2] was 12%, the “Population Mitochondria Different-Phenotype (%)” value [2] was 23% and the “Population Mitotic Cells (%)” value [2] was 82%. The “Population Normal (%)” value [2] was 87%, the “Population Pyknosed Nuclei (%)” value [2] was 8% and the “Population Tubulin-Different-Phenotype (%)” value [2] was 76%. The “Total Cell Count” value [2] was 1120, the “Population Apoptotic (%)” value [3] was 28% and the “Population Fragmented Nuclei (%)” value [3] was 12%. For the same compound, the “Population Healthy Nuclei (%)” value [3] was 69%, the “Population Hoechst High Intensity Objects (%)” value [3] was 9% and the “Population Membrane Permeable-Phenotype (%)” value [3] was 4%. For the same compound, the “Population Mitochondria Different-Phenotype (%)” value [3] was 8%, the “Population Mitotic Cells (%)” value [3] was 71% and the “Population Normal (%)” value [3] was 90%. For the same compound, the “Population Pyknosed Nuclei (%)” value [3] was 18%, the “Population Tubulin-Different-Phenotype (%)” value [3] was 5% and the “Total Cell Count” value [3] was 676. For the same compound, the “Population Apoptotic (%)” value [4] was 8%, the “Population Fragmented Nuclei (%)” value [4] was 7% and the “Population Healthy Nuclei (%)” value [4] was 87%. For the same compound, the “Population Hoechst High Intensity Objects (%)” value [4] was 1%, the “Population Membrane Permeable-Phenotype (%)” value [4] was 3% and the “Population Mitotic Cells (%)” value [4] was 91%. The “Population Normal (%)” value [4] was 98%, the “Population Pyknosed Nuclei (%)” value [4] was 4% and the “Population Tubulin-Different-Phenotype (%)” value [4] was 9%. For the same compound, the “Total Cell Count” value [4] was 1929, the “Population Apoptotic (%)” value [5] was 24% and the “Population Fragmented Nuclei (%)” value [5] was 15%. For the same compound, the “Population Healthy Nuclei (%)” value [5] was 69%, the “Population Hoechst High Intensity Objects (%)” value [5] was 24% and the “Population Membrane Permeable-Phenotype (%)” value [5] was 23%. For the same compound, the “Population Mitochondria Different-Phenotype (%)” value [5] was 14%, the “Population Mitotic Cells (%)” value [5] was 75% and the “Population Normal (%)” value [5] was 75%. For the same compound, the “Population Pyknosed Nuclei (%)” value [5] was 15%, the “Population Tubulin-Different-Phenotype (%)” value [5] was 48% and the “Total Cell Count” value [5] was 670. For the same compound, the “Population Apoptotic (%)” value [6] was 10%, the “Population Fragmented Nuclei (%)” value [6] was 6% and the “Population Healthy Nuclei (%)” value [6] was 86%. For the same compound, the “Population Hoechst High Intensity Objects (%)” value [6] was 18%, the “Population Membrane Permeable-Phenotype (%)” value [6] was 27% and the “Population Mitochondria Different-Phenotype (%)” value [6] was 7%. For the same compound, the “Population Mitotic Cells (%)” value [6] was 89%, the “Population Normal (%)” value [6] was 81% and the “Population Pyknosed Nuclei (%)” value [6] was 6%. For the same compound, the “Population Tubulin-Different-Phenotype (%)” value [6] was 65%, the “Total Cell Count” value [6] was 1437 and the “Population Apoptotic (%)” value [7] was 20%. The “Population Fragmented Nuclei (%)” value [7] was 9%, the “Population Healthy Nuclei (%)” value [7] was 85% and the “Population Hoechst High Intensity Objects (%)” value [7] was 5%. The “Population Membrane Permeable-Phenotype (%)” value [7] was 10%, the “Population Mitochondria Different-Phenotype (%)” value [7] was 5% and the “Population Mitotic Cells (%)” value [7] was 79%. The “Population Normal (%)” value [7] was 94%, the “Population Pyknosed Nuclei (%)” value [7] was 5% and the “Population Tubulin-Different-Phenotype (%)” value [7] was 8%. The “Total Cell Count” value [7] was 810, the “Population Apoptotic (%)” value [8] was 1% and the “Population Fragmented Nuclei (%)” value [8] was 24%. For the same compound, the “Population Healthy Nuclei (%)” value [8] was 73%, the “Population Hoechst High Intensity Objects (%)” value [8] was 3% and the “Population Membrane Permeable-Phenotype (%)” value [8] was 7%. For the same compound, the “Population Mitochondria Different-Phenotype (%)” value [8] was 1%, the “Population Mitotic Cells (%)” value [8] was 98% and the “Population Normal (%)” value [8] was 96%. The “Population Pyknosed Nuclei (%)” value [8] was 2%, the “Population Tubulin-Different-Phenotype (%)” value [8] was 10% and the “Total Cell Count” value [8] was 3237.
